Paper PMC8602434 (Drugs in R&D, 2021)

Test: Healthy volunteers, multiple-dose arm, sc once daily for 7 days
Type: in vivo
Settings: human
Procedure, shortened: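 Double-blind, placebo-controlled abdominal sc dosing once daily for 7 days: 1.0 or 3.0 mg, cohorts of 10 (8 active, 2 placebo). Serial blood on Day 1 (predose to 24 h), peak/trough on Days 2–6, Day 7 (predose to 16 h), then to 48 h after last dose. Validated bioanalytical method. Noncompartmental: Day 7 values as steady state, AUCτ, accumulation ratio. AEs recorded.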

[1] = 1.0 mg sc once daily, Day 7, geometric mean, n=5
[2] = 1.0 mg sc once daily, Day 7, median, n=5
[3] = 1.0 mg sc once daily, Day 7, median, n=8
[4] = 3.0 mg sc once daily, Day 1, geometric mean, n=7
[5] = 3.0 mg sc once daily, Day 1, geometric mean, n=8
[6] = 3.0 mg sc once daily, Day 1, median, n=7
[7] = 3.0 mg sc once daily, Day 1, median, n=8
[8] = 3.0 mg sc once daily, Day 7, geometric mean, n=8
[9] = 3.0 mg sc once daily, Day 7, mean (SD), n=8
[10] = 3.0 mg sc once daily, Day 7, median, n=6
[11] = 3.0 mg sc once daily, Day 7, median, n=8

With `CCCC[C@H](NC(C)=O)C(=O)N[C@H]1CCC(=O)NC[C@@H](C(=O)N[C@@H](Cc2c[nH]c3ccccc23)C(N)=O)NC(=O)[C@H](CCCNC(=N)N)NC(=O)[C@@H](Cc2ccccc2)NC(=O)[C@H](Cc2c[nH]cn2)NC1=O` [PL8177] as the molecule, how does the t½ (1.0 mg sc once daily, Day 1, geometric mean, n=6) read?
The t½ was 4.1 h.

And the CL/F (1.0 mg sc once daily, Day 1, median, n=6)?
The CL/F was 20.2 L/h.

And the “AI (accumulation index)” value [1]?
Its value is 1.1.

And the t½ [1]?
Its t½ is 6.7 h.

What about the AUCτ (1.0 mg sc once daily, Day 7, geometric mean, n=8) of the same molecule?
Its AUCτ is 51.2 ng·h/mL.

What about the “AI (accumulation index)” value (1.0 mg sc once daily, Day 7, mean (SD), n=5) of the same molecule?
The value was 1.1 (0.1).

What about the AUCτ (1.0 mg sc once daily, Day 7, mean (SD), n=8) of the same molecule?
Its AUCτ is 52.9 (15.0) ng·h/mL.

And the “AI (accumulation index)” value [2]?
Its value is 1.1.

What about the “AUC∞” value [2] of the same molecule?
Its value is 51.8 ng·h/mL.

What about the Vd/Fss [2] of the same molecule?
Its Vd/Fss is 174 L.

What about the AUCτ [3] of the same molecule?
Its AUCτ is 48.3 ng·h/mL.

And the tmax [3]?
The tmax was 0.5 h.

And the “AUC∞” value [4]?
Its value is 169.0 ng·h/mL.

And the “AUC∞/dose” value [4]?
The value was 56.5 ng·h/mL/mg.

What about the Cmax [5] of the same molecule?
The Cmax was 53.7 ng/mL.

And the Cmax/dose [5]?
Its Cmax/dose is 17.9 ng/mL/mg.

And the “AUC∞/dose” value (3.0 mg sc once daily, Day 1, mean (SD), n=7)?
The value was 57.2 (10.2) ng·h/mL/mg.

And the Cmax/dose (3.0 mg sc once daily, Day 1, mean (SD), n=8)?
The Cmax/dose was 18.1 (3.2) ng/mL/mg.

And the “AUC∞” value [6]?
Its value is 159.0 ng·h/mL.

And the “AUC∞/dose” value [6]?
Its value is 53.0 ng·h/mL/mg.

What about the CL/F [6] of the same molecule?
Its CL/F is 18.9 L/h.

What about the t½ [6] of the same molecule?
Its t½ is 9.6 h.

And the “AUC0–t” value [7]?
The value was 145.0 ng·h/mL.

And the Cmax [7]?
Its Cmax is 50.0 ng/mL.

And the “AI (accumulation index)” value (3.0 mg sc once daily, Day 7, geometric mean, n=6)?
Its value is 1.4.

And the AUCτ [8]?
Its AUCτ is 174.0 ng·h/mL.

What about the AUCτ/dose [8] of the same molecule?
The AUCτ/dose was 58.1 ng·h/mL/mg.

What about the Cmax/dose [8] of the same molecule?
Its Cmax/dose is 19.1 ng/mL/mg.

What about the “AI (accumulation index)” value (3.0 mg sc once daily, Day 7, mean (SD), n=6) of the same molecule?
Its value is 1.4 (0.2).

And the AUCτ [9]?
The AUCτ was 177.0 (36.0) ng·h/mL.

And the AUCτ/dose [9]?
The AUCτ/dose was 59.1 (12.0) ng·h/mL/mg.

What about the Cmax/dose [9] of the same molecule?
The Cmax/dose was 19.5 (4.52) ng/mL/mg.

And the “AI (accumulation index)” value [10]?
Its value is 1.3.

What about the “AUC∞” value [10] of the same molecule?
Its value is 200.0 ng·h/mL.

And the AUCτ [11]?
The AUCτ was 171.0 ng·h/mL.

And the AUCτ/dose [11]?
Its AUCτ/dose is 57.1 ng·h/mL/mg.

What about the “AEs leading to study discontinuation, serious AEs, or severe AEs” value (multiple-dose arm) of the same molecule?
Its value is “no reports”.

And the “Dose linearity for AUC∞ and Cmax” value (multiple-dose arm)?
The value was “inconclusive”.

And the “Intact drug excreted in the urine” value (multiple-dose arm)?
Its value is no more than 1%.

What about the “Most commonly reported AEs” value (multiple-dose arm) of the same molecule?
Its value is “injection-site pain, erythema, and induration”.

What about the “Time after dosing at which Cmax was generally reached (tmax)” value (multiple-dose arm) of the same molecule?
The value was 0.25 to 0.75 h.
